Broadly, the inhibition in vivo is the share of the control response that was lost under treatment. Lower therefore signals a response near the control.

Results on 13 molecules are retold here after ChEMBL document CHEMBL1124990, “Propenyl carboxamide derivatives as antagonists of platelet activating factor” (J Med Chem, 1990).

Holding throughout (format): functional
Experiment [1] has as its system Cavia porcellus. As to the kind of experiment: In vivo inhibition of the platelet activating factor-induced bronchoconstriction at dose 1.0 mg/kg administered intravenous in guinea pig. Put shortly: (§1)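 Male Hartley guinea pigs (400–600 g), urethane-anesthetized (2 g/kg ip), jugular cannula; propranolol given 5 min before PAF; succinylcholine (1.2 mg/kg iv) then ventilation at 40 breaths/min, 4.0 cm³ stroke. Drug or vehicle iv 1 min before PAF 1 μg/kg iv. Tracheal pressure change averaged over four control and four treated animals, expressed as % inhibition; screen at 1 mg/kg.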

For experiment [2], the system named is Cavia porcellus. As to the kind of experiment: In vivo inhibition of the platelet activating factor-induced bronchoconstriction after 2 hr at dose 50 mg/kg administered perorally in guinea pig. The conditions noted are these: route oral. Put shortly: (§2)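 Oral dosing of 50 mg/kg, either 2 h or 6 h before iv PAF challenge (1 μg/kg), in urethane-anesthetized male Hartley guinea pigs (400–600 g). Animals were propranolol-pretreated, paralysed with succinylcholine and ventilated. Tracheal pressure change averaged over four vehicle and four drug-treated animals and reported as % inhibition.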

Experiment [3] concerns Cavia porcellus. As to the kind of experiment: Dose that caused significant inhibition of the platelet activating factor-induced bronchoconstriction in guinea pig after intravenous administration. The conditions noted are these: read-out: ID50 (the source's name). In outline: as §1
Experiment [4] has as its system Cavia porcellus. As to the kind of experiment: In vivo inhibition of the platelet activating factor-induced bronchoconstriction after 6 hr at dose 50 mg/kg administered perorally in guinea pig. The conditions noted are these: route oral. In outline: as §2
Experiment [5] has as its system Cavia porcellus. As to the kind of experiment: Dose that caused significant inhibition of the platelet activating factor-induced bronchoconstriction in guinea pig after peroral administration. Particulars: po, read-out: ID50 (the source's name). Put shortly: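 Male Hartley guinea pigs (400–600 g), urethane-anesthetized (2 g/kg ip), jugular cannula, propranolol pretreatment, succinylcholine paralysis and ventilation. Compound or vehicle given orally 2 h before iv PAF challenge (1 μg/kg). Tracheal pressure rise averaged over four control and four dosed animals, giving % inhibition.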

The molecule `CCCCc1c(/C=C/C(=O)N[C@@H](C)CCCc2cccnc2)ccc2c(OC)cccc12` registered an inhibition in vivo at 1 mg/kg in experiment [1] of 50%. In experiment [2], this molecule returned an inhibition in vivo at 50 mg/kg of 4%. Moreover, in experiment [3], the ED50 amounted to 1 mg/kg.
The molecule `CCCCCc1c(/C=C/C(=O)N[C@@H](CC)CCCc2cccnc2)n(C)c2cc(OC)ccc12` registered an inhibition in vivo at 1 mg/kg in experiment [1] of 98%. For the same molecule, the inhibition in vivo at 50 mg/kg was found to be 99% in experiment [2] and 96% in experiment [4]. Moreover, the ED50 was 0.07 mg/kg in experiment [3] and 3 mg/kg in experiment [5].
In the same order, the values of `COc1ccc(-c2c(/C=C/C(=O)N[C@@H](C)CCCc3cccnc3)ccc3cc(OC)ccc23)cc1` are 92%, 79%, 55%, 0.18 mg/kg and 12 mg/kg.
`CCCCC1=C(/C=C/C(=O)N[C@@H](C)CCCc2cccnc2)CCc2cc(OC)ccc21` returned an inhibition in vivo at 1 mg/kg in experiment [1] of 94%. Also, in experiment [2], the inhibition in vivo at 50 mg/kg worked out at 50%. For the same molecule, the ED50 was 0.46 mg/kg in experiment [3] and 50 mg/kg in experiment [5].
Molecule `CCCCC/C(=C\C=C\C(=O)N[C@@H](C)CCCc1cccnc1)c1ccc(OC)cc1` registered an inhibition in vivo at 1 mg/kg in experiment [1] of 99%. Besides, the figures for the inhibition in vivo at 50 mg/kg in experiment [2] and in experiment [4] were 100% and 71%, respectively. Also, the ED50 in experiment [3] was determined as 0.05 mg/kg; in experiment [5] it was 4.1 mg/kg.
In experiment [1], `CCCCCc1c(/C=C/C(=O)N[C@@H](C)CCCc2cccnc2)oc2cc(OC)ccc12` gave an inhibition in vivo at 1 mg/kg of 89%. This molecule also yielded an inhibition in vivo at 50 mg/kg in experiment [2] of 0%. For the same molecule, the ED50 in experiment [3] worked out at 0.06 mg/kg.
Consider `CCCCCC1=C(/C=C/C(=O)N[C@@H](C)CCCc2cccnc2)Cc2cc(OC)ccc21`, for which, in experiment [1], the inhibition in vivo at 1 mg/kg came out at 96%. For the same molecule, the inhibition in vivo at 50 mg/kg in experiment [2] stood at 0%. In addition, the ED50 in experiment [3] amounted to 0.05 mg/kg.
With `CCCCCc1c(/C=C/C(=O)N[C@@H](C)CCCc2cccnc2)sc2cc(OC)ccc12`, testing at 1 mg/kg in experiment [1] gave an inhibition in vivo of 98%. Further, the inhibition in vivo at 50 mg/kg in experiment [2] and in experiment [4] was 97% each time. For the same molecule, the ED50 in experiment [3] was 0.11 mg/kg; in experiment [5], 5.4 mg/kg.
In experiment [1], `CCCCc1c(/C=C/C(=O)N[C@@H](C)CCCc2cccnc2)ccc2cc(OC)ccc12` had an inhibition in vivo at 1 mg/kg of 95%. Further, the inhibition in vivo at 50 mg/kg is 92% in experiment [2] and 71% in experiment [4]. For the same molecule, the ED50 was found to be 0.45 mg/kg in experiment [3] and 4.2 mg/kg in experiment [5].
In experiment [1], `CCCCc1c(/C=C/C(=O)N[C@@H](C)CCCc2cccnc2)ccc2ccc(OC)cc12` showed an inhibition in vivo at 1 mg/kg of 0%.
Turning to `COc1ccc(C2=C(/C=C/C(=O)N[C@@H](C)CCCc3cccnc3)CCc3cc(OC)ccc32)cc1`, the inhibition in vivo at 1 mg/kg in experiment [1] is 95%. Further, the inhibition in vivo at 50 mg/kg came to 75% in experiment [2] and 1% in experiment [4]. Further, the ED50 in experiment [3] turned out to be 0.15 mg/kg; in experiment [5], 17 mg/kg.
On the same counts, the results for `CCCCc1c(/C=C/C(=O)N[C@@H](C)CCCc2cccnc2)cc(OC)c2ccccc12` are 90%, 95%, 52%, 0.11 mg/kg and 2.8 mg/kg.
With `CCCCc1c(/C=C/C(=O)N[C@@H](C)CCCc2cccnc2)cc(OC)c2ccc(OC)cc12`, in experiment [1], at 1 mg/kg the inhibition in vivo was 80%. The molecule further registered an inhibition in vivo at 50 mg/kg in experiment [2] of 16%. Further, in experiment [3], the ED50 turned out to be 0.44 mg/kg.
